pIC50: −log10 of the molar value.
Legend:
MCF7 = experiment: Cytotoxicity against human MCF7 cells after 72 hrs by Alamar Blue assay; type: functional, cell-based; details: MCF7, 72 h
Procedure, shortened: (§1)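 Cells seeded and grown at 37 °C under 5% CO2 for 24 h, then compounds in DMSO added in duplicate wells. Exposure 72 h at 37 °C, then media replaced with fresh media plus AlamarBlue and fluorescence read. Growth was computed from mean fluorescence at time zero, after 72 h with test substance, and after 72 h with vehicle control. IC50 derived.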

A549 = experiment: Cytotoxicity against human A549 cells after 72 hrs by Alamar Blue assay; type: functional, cell-based; details: A549, 72 h; procedure, shortened: as §1

Compound | pIC50 (MCF7) | pIC50 (A549)
CO[C@@]12[C@H](COC(N)=O)C3=C(C(=O)C(C)=C(N)C3=O)N1C[C@@H]1N[C@@H]12 [MITOMYCIN] | 6.70 | 6.40
CCOC(=O)c1cc2nc(C)[nH]c2cc1[N+](=O)[O-] | < 4.00 | < 4.00
Cc1ccc(/C=N\NC(=O)c2cc3nc(C)[nH]c3cc2[N+](=O)[O-])cc1 | 5.52 | 4.14
CCN1CCN(C(=O)N[C@@H](C(=O)N[C@@H]2C(=O)N3C(C(=O)O)=C(CSc4nnnn4C)CS[C@H]23)c2ccc(O)cc2)C(=O)C1=O [CEFOPERAZONE] | < 4.00 | < 4.00
CC(C)=NNC(=O)c1cc2nc(C)[nH]c2cc1[N+](=O)[O-] | < 4.00 | < 4.00
Cc1nc2cc(C(=O)O)ccc2[nH]1 | < 4.00 | < 4.00
Cc1nc2cc(C(=O)N/N=C\c3c[nH]c4ccccc34)c([N+](=O)[O-])cc2[nH]1 | < 4.00 | < 4.00
Cc1nc2cc(C(=O)N/N=C\c3ccccn3)c([N+](=O)[O-])cc2[nH]1 | < 4.00 | < 4.00
COC(=O)c1cccc2oc(-c3cccc4oc(-c5ccccc5O)nc34)nc12 | 5.85 | 5.70
CC(C)=NNC(=O)c1ccc2[nH]c(C)nc2c1 | < 4.00 | < 4.00
Cc1nc2cc(C(=O)N/N=C\c3ccco3)c([N+](=O)[O-])cc2[nH]1 | 4.09 | < 4.00
Cc1nc2cc(C(=O)N/N=C\c3ccc(C)o3)c([N+](=O)[O-])cc2[nH]1 | < 4.00 | < 4.00
Cc1nc2cc(C(=O)NN)c([N+](=O)[O-])cc2[nH]1 | < 4.00 | < 4.00
CCOC(=O)c1ccc2[nH]c(C)nc2c1 | 4.21 | < 4.00

From ChEMBL document CHEMBL1137700, “New transition metal ion complexes with benzimidazole-5-carboxylic acid hydrazides with antitumor activity” (Eur J Med Chem, 2009)
